Screens (PubChem)
Ins promoter up – insulin promoter activators in MIN6 cells, imaging, high-content screening, mouse beta cells; MIN6 insulin promoter-GFP reporter; hits give high values; z-score at 5 µM; hit rate 0.3% among 190,000;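 active means z-score above 3 at 5 µM with at least 500 cells counted in the well; inconclusive means wells under 500 cells, flagged as cytotoxic or low count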
Dynein transport – inhibitors of GR-EGFP nuclear translocation, primary screen, dynein cargo transport inhibitor project, imaging, high-content, 3617.4 mouse cells; test concentration mostly 20 µM; stimulated with dexamethasone, 1 µM; hits give low values; z-score, hits read low; hit rate 0.47% among 220,000;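 active means plate z-score of nuclear minus cytoplasmic receptor signal below a set negative limit, without overly bright fluorescence or cell loss, cut at about -3.5 in these data, passing the limit was not always enough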;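 further: z-score of nuclear minus cytoplasmic ring GR-EGFP intensity difference per well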
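Buffer or medium – tet-free medium with charcoal-stripped serum · Signal – automated 10x imaging of fixed Hoechst-stained cells · Also added – dexamethasone agonist, 1.0 µM final, for 30 min · Incubation – induction 48 h, compound 1 h, agonist 30 min · Read-out – GR-EGFP nuclear translocation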
HSV augment – enhancers of HSV replication in host cells, fold increase, host cell viability; HSV replication augmentation in cells; maximum fold increase; hit rate 0.005% among 220,000; in the data active means maximum fold increase above about 1.5; inconclusive means no clear call, values can overlap the other calls; tested in PC3 cells
Autophagy HCS – autophagy modulators in MEF cells, primary screen, imaging, high-content, MEF GFP-LC3. MEF GFP-LC3 puncta imaging; test concentration mostly 10 µM. calls only at 10 µM (by protocol). hit rate 0.98% among 190,000. AID 463193, 2010;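 active means percentage of spot-positive cells more than 3 SD above its plate mean, without a fluorescence outlier flag or 80% toxicity; inconclusive means no clear call, values can overlap the other calls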
INS promoter inh – inhibitors of insulin promoter-driven GFP, primary screen, imaging, TRM-6 cells (human fetal islet line), eGFP reporter, cell count; reporter expression induced with tamoxifen; AID 1273, 2008; inhibition, % at 2 µM; hit rate 0.9% among 130,000;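 active means inhibition above the mean plus 3 SD, with well images judged a real hit on visual review, cut at about 60% in these data, passing the limit was not always enough; inconclusive means inhibition over the cutoff but images rejected on review; inactive means inhibition not above the cutoff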
Furin inh – human furin inhibitors, primary screen, biochemical, fluorescence intensity; P09958; hit rate 0.061% among 220,000; purified furin, fluorogenic substrate cleavage; inhibition, % at 20 µM or 30 µM; in the data active means inhibition above about 25%
Target sequence (P09958 108-714 limits assumed): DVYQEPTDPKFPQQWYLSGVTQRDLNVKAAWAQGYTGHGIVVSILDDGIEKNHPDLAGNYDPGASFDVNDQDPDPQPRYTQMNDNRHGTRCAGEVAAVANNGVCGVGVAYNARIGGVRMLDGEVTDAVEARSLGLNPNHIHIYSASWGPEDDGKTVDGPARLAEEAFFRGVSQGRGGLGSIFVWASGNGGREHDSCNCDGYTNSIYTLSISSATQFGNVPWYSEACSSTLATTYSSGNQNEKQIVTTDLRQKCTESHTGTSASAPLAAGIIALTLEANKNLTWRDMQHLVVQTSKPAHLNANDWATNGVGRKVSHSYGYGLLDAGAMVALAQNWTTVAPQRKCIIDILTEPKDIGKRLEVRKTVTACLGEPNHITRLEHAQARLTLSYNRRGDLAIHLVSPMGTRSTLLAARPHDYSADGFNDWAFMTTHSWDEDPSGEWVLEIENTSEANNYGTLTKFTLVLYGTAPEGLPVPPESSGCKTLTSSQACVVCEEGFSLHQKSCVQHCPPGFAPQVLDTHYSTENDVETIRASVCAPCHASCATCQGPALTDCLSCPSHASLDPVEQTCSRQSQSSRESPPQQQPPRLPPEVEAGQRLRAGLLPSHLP
Of the large screens only hits and unclear results are named; the others gave an inactive call. A selection: hits, their analogues and other compounds. The true share with any hit is near 2%.

Cc1ccc(NC2(c3nnnn3-c3c(C)cccc3C)CCCCC2)cc1	Autophagy HCS active
COCCOC(=O)C1=C(C)NC(SCC(=O)NC(C)(C)C)=C(C#N)C1c1ccco1 (stereo not given)	none
Nc1ccc(Sc2ccc([N+](=O)[O-])cc2)cc1	none
O=C(CSc1cccc[n+]1[O-])Nc1ccc2c(c1)OCO2	none (no result: INS promoter inh)
COc1cccc(-c2cc(C(F)(F)F)c(C#N)c(=O)[nH]2)c1	Autophagy HCS active (no result: INS promoter inh)
FC(F)(F)c1cc(C(F)(F)F)c2ccc(N3CCN(c4ccc(Cl)cc4)CC3)nc2n1	none
COC(=O)c1ccc(NC(=O)CN2CCN(c3ccccn3)CC2)cc1	none (no result: INS promoter inh)
Nc1cnc(Nc2ccc(Br)cc2)nc1N	none (no result: Autophagy HCS, INS promoter inh)
CN(C)c1ccc(C(=O)/C=C/c2ccc(Br)cc2)cc1	none
CN1CCN(Cc2nc(N)nc(Nc3ccc4c(c3)OCCO4)n2)CC1	Ins promoter up 4.7 (no result: INS promoter inh)
COc1ccc(OC)c(S(=O)(=O)N2CCN(c3ccccn3)CC2)c1	INS promoter inh 74
COc1cc(OC)cc(C(=O)Nc2ccc(-c3nc4ccccc4o3)cc2)c1	Autophagy HCS active (no result: INS promoter inh)
COc1cc(C(=O)N/N=C/c2sccc2C)cc(OC)c1OC	Autophagy HCS active
O=C(c1cc(COc2ccc(F)cc2Cl)on1)N1CCCC(c2ccccc2)C1 (stereo not given)	Autophagy HCS active
O=[N+]([O-])c1ccc2c(OCc3nnc(-c4ccccc4Br)o3)ncnc2c1	none (no result: Autophagy HCS, INS promoter inh)
CCN(CC)CCCN1CC(O)=C(c2nc3ccccc3s2)C1=N	INS promoter inh 66
Cc1ccc(NC(=O)CN(C)S(=O)(=O)c2ccc(Br)s2)cc1F	none
CCN1CCN(c2cc(C)c3cc(NC(=O)c4ccc(Br)o4)ccc3n2)CC1	Autophagy HCS active
O=[N+]([O-])c1cccc2c(N3CCCC3)ccnc12	none (no result: INS promoter inh)
CCOc1ccc(CN(C(=O)c2oc3cc(C)ccc3c2C)C2CCS(=O)(=O)C2)cc1 (stereo not given)	INS promoter inh 66
O=C(NC1CCCCC1)c1nn2c(C(F)(F)F)cc(-c3ccco3)nc2c1Br	Autophagy HCS active (no result: INS promoter inh)
Cc1ccc(S(=O)(=O)c2cc3c(=O)n4ccccc4nc3n(Cc3ccco3)c2=N)cc1C	Autophagy HCS active (no result: Ins promoter up)
Cc1ccc(C(=O)O)cc1NC(=O)CCc1ccccc1	Autophagy HCS active
CCSc1ccccc1C(=O)n1nnc2ccccc21	Dynein transport -4
O=C1CC(=C2c3ccccc3-c3ccccc32)C(=O)N1CCCCN1CCN(c2ccccc2)CC1	Furin inh 28.3 (no result: Ins promoter up)
CC(C)NC(=O)c1onc(CSc2ccc(C(C)C)cc2)c1C(=O)O	none
CC(C)(C)OC(=O)N[C@@H](Cc1ccccc1)c1nnc(S(=O)(=O)Cc2ccccc2)o1	Dynein transport -4.3
N#CC1(C#N)C(c2ccccc2)OC23CCCCCC2C1(C#N)C(=N)O3 (stereo not given)	none (no result: INS promoter inh)
COCC(C)NC(=O)NC1(C(F)(F)F)Oc2ccc(Cl)cc2O1 (stereo not given)	INS promoter inh 71.4
O=c1[nH]c(CN2CCN(CCO)CC2)nc2ccccc12	INS promoter inh 100
CCN(C(=O)CSc1nnc(Nc2ccccc2)s1)C1CCS(=O)(=O)C1 (stereo not given)	Autophagy HCS active
Cc1cc2nc(CCN3CCOCC3)n(S(=O)(=O)c3ccc(C(C)(C)C)cc3)c2cc1C	INS promoter inh 86
CN(CC(=O)Nc1ccccc1Sc1ccccc1)C1CCCCC1	HSV augment inconclusive (no result: INS promoter inh)
COc1cc(C(=O)Nc2cccc(S(=O)(=O)N3CCCC3)c2)cc(OC)c1C	none (no result: Autophagy HCS, INS promoter inh)
O=C(/C=C/Nc1ccc([N+](=O)[O-])cc1)c1ccc(Br)cc1	Autophagy HCS active
Cc1ccccc1NC(=S)N(Cc1ccccc1)Cc1cccs1	none (no result: INS promoter inh)
COc1cccc(-c2nc(NCC3CCCO3)c3ccccc3n2)c1O (stereo not given)	Autophagy HCS active (no result: Ins promoter up)
COCCn1c(SCC(=O)Nc2sccc2C(N)=O)nnc1-c1ccncc1	none (no result: Ins promoter up)
O=C(CCc1ccc(O)cc1)N/N=C/c1coc2ccccc2c1=O	none (no result: Autophagy HCS, INS promoter inh)
O=c1[nH]nc(SCc2nnc(-c3cccc(Cl)c3)o2)n1C1CCCCC1	none (no result: Autophagy HCS, INS promoter inh)
CC(C)NC(=O)c1onc(CSc2ccccc2F)c1C(=O)O	none
CCOC(=O)c1c(-c2ccccc2)csc1NC(=O)/C(C#N)=C/c1ccc(OC)c(OC)c1	Autophagy HCS active
CN(Cc1ccccc1)C(=O)C1CCCN(Cc2cccc(Cl)c2)C1 (stereo not given)	none
COc1cc(/C=C/C(=O)N2C(=O)c3cccc(N)c3C2=O)cc(OC)c1OC	none (no result: INS promoter inh)
Cc1ccc(OCCn2cnc3cc([N+](=O)[O-])ccc3c2=O)cc1	Autophagy HCS active (no result: INS promoter inh)
COC(=O)c1sccc1NC(=O)c1c(C)c(-c2cccc(Cl)c2)nc2ccccc12	none (no result: INS promoter inh)
CCc1nc(NCCCN2CCOCC2)c2oc3ccccc3c2n1	none
O=c1[nH]c2cc([N+](=O)[O-])c([N+](=O)[O-])cc2[nH]c1=O	none (no result: INS promoter inh)
COc1cc(N2CCCC2)c(OC)cc1/C=C(/C#N)c1ccc(F)cc1	HSV augment inconclusive, Autophagy HCS active (no result: Ins promoter up)
CC(C)NC(=O)c1onc(CSc2ccc(F)cc2)c1C(=O)O	INS promoter inh 89
CCCn1c(=NC(=O)c2c(-c3c(F)cccc3Cl)noc2C)c(C(=O)OCC)cc2c(=O)n3ccccc3nc21	Autophagy HCS active
Cc1ccc2cc(CN(CCN3CCOCC3)Cc3nnnn3Cc3ccco3)c(=O)[nH]c2c1C	Autophagy HCS active (no result: Ins promoter up, INS promoter inh)
COCCNC(=S)N1CCC(C(=O)c2ccc3c(c2)OCCO3)CC1	none (no result: INS promoter inh)
CC(C)Sc1ncc(S(=O)(=O)c2ccccc2)c(=O)[nH]1	none
CN1CCN(C2=C(Cl)C(=O)N(C3CCCCC3)C2=O)CC1	none (no result: INS promoter inh)
O=C(Nc1ccc(N2CCN(C(=O)c3ccco3)CC2)cc1)c1cccnc1Cl	none (no result: INS promoter inh)
O=C1CC(c2ccccc2)CC(=O)C1=CN1CCCC1 (stereo not given)	Furin inh 32.6 (no result: Autophagy HCS, INS promoter inh)
Cc1ccccc1OCC(=O)Nc1cc(S(=O)(=O)N2CCCCC2)ccc1N1CCN(C)CC1	none
CCCCNC(=O)c1cc(C)nc2ccccc12	none (no result: Autophagy HCS, INS promoter inh)
COc1ccc(-n2c(SCCC(=O)O)nnc2-c2ccncc2)cc1	INS promoter inh 81
COc1cc2c(cc1OC)-c1nc3ccccc3c(=O)n1C(C)(C)C2	none
O=C1CCC/C1=C/Nc1ccc(Cl)cc1	INS promoter inh 82
